# Results taken from article PMC3082038 (Cancer Chemotherapy and Pharmacology, 2010).
# How the values were obtained:
# [1] = system: liver cytochrome P450, CYP1A1/2; conditions: non-clinical studies; cited from earlier work
# VCAM-1 = assay: Angiogenesis-related factor: VCAM-1; type: in vivo, human
# How it was run: (§1)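 Plasma and urine were collected from patients before treatment and after day 8 and day 28 of oral test compound dosing, and analysed at a central commercial laboratory. ELISA kits were used for human VEGF (plasma and urine), ELAM-1, VCAM-1 and soluble t-PA. Soluble PAI-1 was measured by latex photometric immunoassay. Values are reported as median (range) per time point.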
# [2] = 100 mg/m^2 after meals, previous clinical study; cited from earlier work
# [3] = Urinary excretion of TSU-68; type: in vivo, human; conditions: all dose levels
# How it was run: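 Urine was collected in 0–12 h (b.i.d.) or 0–6/0–12 h (t.i.d.) intervals after selected doses, plus pre-dose and up to 24 h after the final sampled dose. Drug was measured by validated HPLC-UV (LLOQ 0.1 μg/ml), and excretion was expressed as % of dose.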
# [4] = system: patients with advanced solid tumors; conditions: b.i.d., between-meal conditions; cited from earlier work
# t-PA = assay: Angiogenesis-related factor: t-PA; type: in vivo, human
# How it was run: as §1
# plasma VEGF = assay: Angiogenesis-related factor: plasma VEGF; type: in vivo, human
# How it was run: as §1
# ELAM-1 = assay: Angiogenesis-related factor: ELAM-1; type: in vivo, human
# How it was run: as §1
# PAI-1 = assay: Angiogenesis-related factor: PAI-1; type: in vivo, human
# How it was run: as §1
# [5] = PD patients (13 pts.), Wilcoxon signed rank-sum test
compound,measurement,setting,value
"Cc1[nH]c(/C=C2\C(=O)Nc3ccccc32)c(C)c1CCC(=O)O [TSU-68, (Z)-5-[(1,2-dihydro-2-oxo-3H-indol-3-ylidene)methyl]-2,4-dimethyl-1H-pyrrole-3-propanoic acid]","Effect on liver cytochrome P450, CYP1A1/2 involved in its own metabolism",[1],induction
same,"VCAM-1, median","VCAM-1; day 8, 23 patients",562 ng/mL
same,"VCAM-1, range","VCAM-1; day 8, 23 patients","303–1,140 ng/ml"
same,"VCAM-1, median","VCAM-1; day 28, 22 patients",545.5 ng/mL
same,"VCAM-1, range","VCAM-1; day 28, 22 patients",355 to 988 ng/mL
same,Absolute bioavailability,[2],42%
same,Urinary excretion of TSU-68,[3],below 1 % of dose
same,Recommended dosage,[4],≤ 800 mg/m^2
same,"t-PA, median","t-PA; day 8, 23 patients",7.2 ng/mL
same,"t-PA, range","t-PA; day 8, 23 patients",3.3 to 14.3 ng/mL
same,"t-PA, median","t-PA; day 28, 22 patients",6.8 ng/mL
same,"t-PA, range","t-PA; day 28, 22 patients",2.9 to 13.5 ng/mL
same,Change of plasma VEGF at day 28 compared to baseline,plasma VEGF; [5],significantly increasing
same,"Plasma VEGF, median","plasma VEGF; day 8, 23 patients",55 pg/mL
same,"Plasma VEGF, range","plasma VEGF; day 8, 23 patients",<31 to 278 pg/mL
same,"Plasma VEGF, median","plasma VEGF; day 28, 22 patients",63 pg/mL
same,"Plasma VEGF, range","plasma VEGF; day 28, 22 patients",<31 to 270 pg/mL
same,"ELAM-1, median","ELAM-1; day 8, 23 patients",50 ng/mL
same,"ELAM-1, range","ELAM-1; day 8, 23 patients",13 to 136 ng/mL
same,"ELAM-1, median","ELAM-1; day 28, 22 patients",45.5 ng/mL
same,"ELAM-1, range","ELAM-1; day 28, 22 patients",17 to 114 ng/mL
same,Change of PAI-1 at day 28 compared to baseline,PAI-1; [5],significantly increasing
same,"PAI-1, median","PAI-1; day 8, 23 patients",28 ng/mL
same,"PAI-1, range","PAI-1; day 8, 23 patients",11 to 92 ng/mL
same,"PAI-1, median","PAI-1; day 28, 22 patients",31 ng/mL
same,"PAI-1, range","PAI-1; day 28, 22 patients",11 to 120 ng/mL
